Numbering of substitutions follows the chain as printed. Like-named read-outs stand apart in the source and are kept apart here. Values belong to the molecule of their own block, whether it stands above or below them.
How the values were obtained:
FL-Ppara = target: T1, FL-Ppara (Mus musculus, UniProt P23204); type: cell-based
T1 sequence (P23204 1-468): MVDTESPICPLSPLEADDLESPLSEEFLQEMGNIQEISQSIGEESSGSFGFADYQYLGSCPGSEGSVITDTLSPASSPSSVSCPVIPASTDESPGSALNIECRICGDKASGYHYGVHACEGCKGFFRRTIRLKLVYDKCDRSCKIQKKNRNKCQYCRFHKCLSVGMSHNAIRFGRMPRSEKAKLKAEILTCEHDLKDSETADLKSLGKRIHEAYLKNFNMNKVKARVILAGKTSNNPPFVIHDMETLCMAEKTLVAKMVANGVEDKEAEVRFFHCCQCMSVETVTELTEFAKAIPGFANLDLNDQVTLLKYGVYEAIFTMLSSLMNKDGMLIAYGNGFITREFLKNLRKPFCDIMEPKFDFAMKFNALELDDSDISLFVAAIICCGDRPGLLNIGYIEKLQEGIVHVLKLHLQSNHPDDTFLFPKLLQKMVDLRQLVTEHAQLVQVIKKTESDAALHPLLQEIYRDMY

Y314D/Y464D-Ppara = target: T2, Y314D/Y464D-Ppara (Mus musculus, UniProt P23204, Y314D/Y464D); type: cell-based
T2 sequence (P23204 1-468 Y314D/Y464D): T1 sequence (P23204 1-468) with Y314D, Y464D

Y464D-Ppara = target: T3, Y464D-Ppara (Mus musculus, UniProt P23204, Y464D); type: cell-based
T3 sequence (P23204 1-468 Y464D): T1 sequence (P23204 1-468) with Y464D

Y314D-Ppara = target: T4, Y314D-Ppara (Mus musculus, UniProt P23204, Y314D); type: cell-based
T4 sequence (P23204 1-468 Y314D): T1 sequence (P23204 1-468) with Y314D

[1] = tested on: PPRE-driven luciferase activity; assay: PPRE-luciferase assay in Ppara-null astrocytes transduced with empty vector; type: cell-based, mouse; details: 4 h
In short: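 Ppara-null astrocytes came from mixed glial cultures of 7-d-old pups. They were transduced 48 h with empty-vector lentivirions and transfected with tk-PPREx3-Luc reporter. After 24 h they were treated with different doses of test compound for 4 h, then luciferase activity was read. Values are mean ± SD of three independent experiments.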

PPARγ = target: T5, PPARγ (Mus musculus, UniProt P37238); assay: GW9662 against rosiglitazone-stimulated PPRE-luciferase in Pparb-null astrocytes; type: cell-based; details: GW9662 30 min before rosiglitazone
T5 sequence (P37238 1-505): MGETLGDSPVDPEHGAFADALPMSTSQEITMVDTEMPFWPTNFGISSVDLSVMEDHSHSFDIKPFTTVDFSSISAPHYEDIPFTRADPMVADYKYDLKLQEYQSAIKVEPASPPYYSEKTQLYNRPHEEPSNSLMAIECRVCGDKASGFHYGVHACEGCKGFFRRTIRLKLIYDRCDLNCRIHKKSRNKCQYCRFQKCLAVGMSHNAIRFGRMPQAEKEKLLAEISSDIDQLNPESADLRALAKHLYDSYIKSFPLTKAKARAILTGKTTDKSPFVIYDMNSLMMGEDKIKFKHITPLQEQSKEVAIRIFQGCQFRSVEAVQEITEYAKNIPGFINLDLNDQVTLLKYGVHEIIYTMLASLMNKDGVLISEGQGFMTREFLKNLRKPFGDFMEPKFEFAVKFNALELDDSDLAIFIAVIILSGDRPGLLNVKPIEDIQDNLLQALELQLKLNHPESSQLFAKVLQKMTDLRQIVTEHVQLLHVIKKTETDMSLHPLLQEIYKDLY

[2] = tested on: Ppara-null hippocampal neurons; assay: Dendritic spine density; type: cell-based, mouse; details: Ppara-null neurons transduced with lenti-FL-Ppara or lenti-Y464D-Ppara
In short: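 Ppara-null hippocampal neurons were taken from E18 fetuses and treated with 10 μM AraC to remove glia. They were differentiated 9–10 days, then transduced 48 h with lentivirions carrying GFP (vector), FL-Ppara or Y464D-Ppara. Neurons then received vehicle (DMSO) or test compound for 24 h. They were stained with Dylight-554-phalloidin, and spine density was scored by fluorescence microscopy.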

PPRE-luciferase activity (Y314D/Y464D-Ppara; Ppara-null astrocytes transduced with lenti-Y314D/Y464D-Ppara, 4 h): no luciferase activity
PPRE-luciferase activity (Y464D-Ppara; Ppara-null astrocytes transduced with lenti-Y464D-Ppara, 4 h): no luciferase activity
PPRE-luciferase activity (Y314D-Ppara; Ppara-null astrocytes transduced with lenti-Y314D-Ppara, 4 h): no luciferase activity
SMILES: CCOC(=O)C(C)(C)Oc1ccc(Cl)cc1 [clofibrate, reference compound]
PPRE-luciferase reporter activity (FL-Ppara; Ppara-null astrocytes transduced with lenti-FL-Ppara, 4 h): markedly induced PPRE-luciferase activity
PPRE-driven luciferase activity [1]: unable to induce PPRE-luciferase activity

SMILES: CC(C)OC(=O)C(C)(C)Oc1ccc(C(=O)c2ccc(Cl)cc2)cc1 [fenofibrate]
PPRE-driven luciferase activity [1]: unable to induce PPRE-luciferase activity

SMILES: O=C(Nc1ccccc1)c1cc([N+](=O)[O-])ccc1Cl [GW9662]
effect on rosiglitazone-mediated PPRE-luciferase activity (PPARγ): Inhibition of rosiglitazone-mediated increase in PPRE-luciferase activity

PPRE-luciferase activity (Y314D/Y464D-Ppara): no luciferase activity
PPRE-luciferase activity (Y464D-Ppara): no luciferase activity
PPRE-luciferase activity (Y314D-Ppara): no luciferase activity
SMILES: Cc1cccc(Nc2cc(Cl)nc(SCC(=O)O)n2)c1C [WY14643, reference compound]
PPRE-luciferase reporter activity (FL-Ppara): markedly induced PPRE-luciferase activity
density of dendritic spines [2]: stimulated the density of spines only when Ppara-null neurons were transduced with lenti-FL-Ppara, but not lenti-Y464D-Ppara
PPRE-driven luciferase activity [1]: unable to induce PPRE-luciferase activity

Reference: paper PMC5110367 (Nature chemical biology, 2016)
